Measurements: PMC8100350 (International Journal for Parasitology: Drugs and Drug …, 2021)
Like-named read-outs stand apart in the source and are kept apart here.

Key:
Format in all cases: cell-based
P. falciparum C2B = settings: 48 h, 72 h and 96 h assays (all time points)
Method in brief: (§1)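 Sorbitol-synchronised ring stages in O+ erythrocytes, run as 48 h (1% parasitaemia, 1% haematocrit, label at start), 72 h (0.25%, 2.5%, label ~48 h) or 96 h (0.1%, 2%, medium change plus label ~72 h). Read-out was [3H]-hypoxanthine incorporation by scintillation. IC50 by log-linear interpolation against 0.5% DMSO; triplicate wells, ≥2 independent assays. RI = resistant-line IC50/3D7 IC50. Controls: chloroquine (Dd2), atovaquone (C2B), cycloguanil (FCR3).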

P. falciparum 3D7 = experiment: [3H]-hypoxanthine incorporation growth inhibition assay, P. falciparum 3D7; settings: for IC50: mean ± SD
P. falciparum Dd2 = tested on: P. falciparum Dd2
Method in brief: as §1

[1] = tested on: Neonatal foreskin fibroblast (NFF) cells; experiment: Human cell cytotoxicity assay, NFF; settings: read-out: NFF IC50
Method in brief: (§2)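 NFF and HEK293 cells were grown in RPMI 1640 with 10% FCS and 1% streptomycin at 37 °C and 5% CO2. Exposure was 72 h. Growth inhibition was taken against matched DMSO controls. IC50 came from log-linear interpolation, as the mean ± SD of three independent experiments, each in triplicate.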

[2] = tested on: human embryonic kidney (Hek293) cells; experiment: Human cell cytotoxicity assay, HEK293; settings: HEK293, read-out: HEK293 IC50
Method in brief: as §2

[3] = tested on: P. falciparum 3D7 parasites; experiment: Isopentenyl pyrophosphate; settings: for rescue of growth inhibitory activity by IPP supplementation: 96 h assay, 200 μM IPP; for IC50: Plasmodium falciparum, 3D7, 96 h
Method in brief: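 3D7 ring stages, sorbitol-synchronised, in O+ erythrocytes (0.1% parasitaemia, 2% haematocrit). Two identical 96 h assays ran in parallel, one with and one without 200 μM IPP. At ~72 h medium was replaced with fresh medium containing [3H]-hypoxanthine, incubated 24 h more, frozen, harvested and counted. Clindamycin was the positive control. IC50 by log-linear interpolation; triplicate wells, ≥3 independent experiments; unpaired t-test.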

[4] = Plasmodium falciparum, 3D7, 48 h, read-out: P. falciparum 3D7 IC50, 48 h, 48 h assay (fast action)
[5] = Plasmodium falciparum, 3D7, 72 h, read-out: P. falciparum 3D7 IC50, 72 h, 72 h assay
[6] = Plasmodium falciparum, 3D7, 96 h, read-out: P. falciparum 3D7 IC50, 96 h, 96 h assay (slow action)

Compound	Resistance Index (RI), C2B versus 3D7, text summary (P. falciparum C2B)	PfSI, Selectivity Index (mammalian cell IC50/P. falciparum IC50) (P. falciparum 3D7; NFF or HEK293 IC50 / P. falciparum 3D7 72 h IC50)	IC50 (P. falciparum 3D7; [4])	IC50 (P. falciparum 3D7; [5])	IC50 (P. falciparum 3D7; [6])	RI (Dd2 IC50/3D7 IC50), 48h (P. falciparum Dd2; 48 h assay)	RI (Dd2 IC50/3D7 IC50), 72h (P. falciparum Dd2; 72 h assay)	RI (Dd2 IC50/3D7 IC50), 96h (P. falciparum Dd2; 96 h assay)	IC50 [1]	IC50 [2]	rescue of growth inhibitory activity by IPP supplementation [3]	IC50 ([3]; read-out: P. falciparum 3D7 IC50, +IPP)	IC50 ([3]; read-out: P. falciparum 3D7 IC50, -IPP)	fold less active than himbeline (P. falciparum 3D7; 96 h assays, 3D7)	IC50 (P. falciparum 3D7; read-out: P. falciparum 3D7 IC50, 96 h, 96 h assay (slow action))
O=C1C(O)=C([C@H]2CC[C@H](c3ccc(Cl)cc3)CC2)C(=O)c2ccccc21 [ATQ, atovaquone]	> 2000	–	–	–	–	–	–	–	–	–	–	–	–	–	–
CCN(CC)CCCC(C)Nc1ccnc2cc(Cl)ccc12 (stereo not shown) [Chloroquine]	–	4555–5896	0.008 ± 0.002 µM	0.006 ± 0.004 µM	0.004 ± 0.002 µM	3	3	7	35.4 ± 3.6 µM	27.3 ± 13.3 µM	not rescued	–	–	–	–
CCC[C@@H]1C[C@@H](C(=O)N[C@@H]([C@H]2O[C@H](SC)[C@H](O)[C@@H](O)[C@H]2O)[C@H](C)Cl)N(C)C1 [Clindamycin, clindamycin]	–	–	> 50 µM	0.009 ± 0.002 µM	0.005 ± 0.002 µM	–	–	–	–	–	rescued	> 0.5 µM	0.004 ± 0.001 µM	–	–
CCOC(=O)N[C@@H]1CC[C@@H]2[C@@H](C1)C[C@H]1C(=O)O[C@H](C)[C@H]1[C@H]2/C=C/c1ccc(-c2cccc(F)c2)cn1 [Vorapaxar]	–	–	11.2 ± 3 µM	3.93 ± 1.07 µM	3.5 µM	–	–	–	–	–	–	–	–	~ 6 fold	3.52 ± 0.25 µM
